Experimental data: ChEMBL document CHEMBL1914438, “Synthesis and biological activity of novel N-cycloalkyl-(cycloalkylaryl)-2-[(3-R-2-oxo-2H-[1,2,4]triazino[2,3-c]quinazoline-6-yl)thio]acetamides” (2011)

Assays:
Type in all cases: functional
[1] = Cytotoxicity against human NCI60 cells assessed as cell growth at 10^-5 M after 48 hrs by SRB assay; settings: NCI60, 48 h, read-out: Activity
In short: (§1)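 NCI human tumor cell line panel from nine cancer types. Each line was inoculated and preincubated 24–48 h, then exposed to a single concentration (10^-5 M) for 48 h. Growth was read by sulforhodamine B protein staining, measured spectrophotometrically. Value reported as percent growth of treated cells relative to untreated controls.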

786-0 = test: Cytotoxicity against human 786-0 cells assessed as cell growth at 10^-5 M after 48 hrs by SRB assay; settings: 786-0, 48 h, read-out: Activity
In short: (§2)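 NCI 60-cell-line one-dose primary screen: cells inoculated and preincubated 24–48 h, then test agent added at a single 10^-5 M concentration for a further 48 h. Endpoint is sulforhodamine B protein staining read spectrophotometrically. Reported as percent growth relative to untreated control cells.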

RXF 393 = test: Cytotoxicity against human RXF393 cells assessed as cell growth at 10^-5 M after 48 hrs by SRB assay; settings: RXF 393, 48 h, read-out: Activity; in short: as §1
SR = test: Growth inhibition of human SR cells after 48 hrs by SRB assay
In short: (§3)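 NCI 60-cell-line human tumor panel. Cells were inoculated and preincubated for 24–48 h, then exposed continuously to compound for 48 h. Primary screen used a single 10^-5 M concentration. Growth was measured by sulforhodamine B protein staining, read spectrophotometrically, and reported as percent growth versus untreated controls. Selected compounds were also run at five 10-fold dilutions (10^-4 to 10^-8 M) to derive GI50 from time-zero-corrected absorbances.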

HT-29 = test: Growth inhibition of human HT-29 cells after 48 hrs by SRB assay; settings: HT-29, 48 h
In short: (§4)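 NCI panel of about 60 human tumor lines, 48 h continuous exposure at five 10-fold dilutions from 10^-4 to 10^-8 M. SRB protein staining was read as absorbance at time zero, in untreated controls and at each concentration. GI50 is the concentration giving 50% lower net protein increase than controls. TGI is where Ti = Tz, and LC50 is 50% protein loss versus start.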

SNB-75 = test: Growth inhibition of human SNB75 cells after 48 hrs by SRB assay; settings: SNB-75, 48 h; in short: as §3
LOX IMVI = test: Growth inhibition of human LOXIMVI cells after 48 hrs by SRB assay; in short: as §4
ACHN = test: Growth inhibition of human ACHN cells after 48 hrs by SRB assay; in short: as §4
T47D [2] = test: Growth inhibition of human T47D cells after 48 hrs by SRB assay; in short: as §3
MDA-MB-468 = test: Growth inhibition of human MDA-MB-468 cells after 48 hrs by SRB assay; settings: MDA-MB-468, 48 h; in short: as §4
[3] = system: Photobacterium leiognathi; test: Antibacterial activity against Photobacterium leiognathi Sh1 assessed as inhibition of bacterial luminescence at 0.25 mg/mL after 10 mins by bioluminometry-based chronic action test; parameters: scale not given: the % may be the effect or the level left; settings: in the assay text read “after 16 to 18 hrs” for “after 10 mins”
In short: (§5)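 Chronic (growth plus luminescence) test with P. leiognathi Sh1 at 10^5 cells/mL in chloride solution, compounds added in DMSO. After 10 min at 25 °C, growth medium added at 1:50 and the mix incubated 16–18 h at 30 °C. Luminescence then measured by bioluminometer as % of untreated control. Tetracycline reference.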

Escherichia coli = test: Antibacterial activity against Escherichia coli assessed as zone of inhibition at 0.5 mg/mL after 24 hrs by stiff-plate agar-diffusion method; settings: read-out: DIZ
Aspergillus niger = test: Antifungal activity against Aspergillus niger assessed as zone of inhibition at 0.1 mg/mL after 48 to 72 hrs by stiff-plate agar-diffusion method; settings: read-out: DIZ
CAKI-1 = test: Cytotoxicity against human Caki1 cells assessed as cell growth at 10^-5 M after 48 hrs by SRB assay; settings: CAKI-1, 48 h, read-out: Activity; in short: as §2
K562 = test: Cytotoxicity against human K562 cells assessed as cell growth at 10^-5 M after 48 hrs by SRB assay; settings: K562, 48 h, read-out: Activity; in short: as §2
M14 = test: Cytotoxicity against human M14 cells assessed as cell growth at 10^-5 M after 48 hrs by SRB assay; settings: M14, 48 h, read-out: Activity; in short: as §2
RPMI-8226 = test: Cytotoxicity against human RPMI8226 cells assessed as cell growth at 10^-5 M after 48 hrs by SRB assay; settings: RPMI-8226, 48 h, read-out: Activity; in short: as §1
HCT-116 = test: Cytotoxicity against human HCT116 cells assessed as cell growth at 10^-5 M after 48 hrs by SRB assay; settings: HCT-116, 48 h, read-out: Activity; in short: as §2
OVCAR-3 = test: Cytotoxicity against human OVCAR3 cells assessed as cell growth at 10^-5 M after 48 hrs by SRB assay; settings: OVCAR-3, 48 h, read-out: Activity; in short: as §1
MCF7 = test: Cytotoxicity against human MCF7 cells assessed as cell growth at 10^-5 M after 48 hrs by SRB assay; settings: MCF7, 48 h, read-out: Activity; in short: as §2
BT-549 = test: Cytotoxicity against human BT549 cells assessed as cell growth at 10^-5 M after 48 hrs by SRB assay; settings: BT-549, 48 h, read-out: Activity; in short: as §2
T47D [4] = test: Cytotoxicity against human T47D cells assessed as cell growth at 10^-5 M after 48 hrs by SRB assay; settings: read-out: Activity; in short: as §1
NCI-H460 = test: Cytotoxicity against human NCI-H460 cells assessed as cell growth at 10^-5 M after 48 hrs by SRB assay; settings: NCI-H460, 48 h, read-out: Activity; in short: as §1
COLO 205 = test: Cytotoxicity against human COLO205 cells assessed as cell growth at 10^-5 M after 48 hrs by SRB assay; settings: COLO 205, 48 h, read-out: Activity; in short: as §2
SW-620 = test: Cytotoxicity against human SW620 cells assessed as cell growth at 10^-5 M after 48 hrs by SRB assay; settings: SW-620, 48 h, read-out: Activity; in short: as §1
SK-MEL-28 = test: Cytotoxicity against human SK-MEL-28 cells assessed as cell growth at 10^-5 M after 48 hrs by SRB assay; settings: SK-MEL-28, 48 h, read-out: Activity; in short: as §1
OVCAR-8 = test: Cytotoxicity against human OVCAR8 cells assessed as cell growth at 10^-5 M after 48 hrs by SRB assay; settings: OVCAR-8, 48 h, read-out: Activity; in short: as §1
[5] = system: Photobacterium leiognathi; test: Antibacterial activity against Photobacterium leiognathi Sh1 assessed as inhibition of bacterial luminescence at 0.025 mg/mL after 10 mins by bioluminometry-based chronic action test; parameters: scale not given: the % may be the effect or the level left; settings: in the assay text read “after 16 to 18 hrs” for “after 10 mins”; in short: as §5
[6] = read-out: pLC50 (the source's name) (converted)

Which growth at 10 µM [1] does the source give for `CCC1C2CCC(C2)C1NC(=O)CSc1nc2ccccc2c2nc(=O)c(-c3ccc(OC)cc3)nn12` (configuration not stated) here?
Its growth at 10 µM is 73.7%.

And the growth at 10 µM (786-0)?
The growth at 10 µM was 77.7%.

And the growth at 10 µM (RXF 393)?
Its growth at 10 µM is 9.46%.

And the GI50 (SR)?
Its GI50 is 1.35 µM.

What about the CC50 (SR; [6]) of the same compound?
Its CC50 is greater than 50.1 µM.

And the TGI (SR; read-out: pTGI (converted))?
Its TGI is 7.41 µM.

And the GI50 (HT-29)?
Its GI50 is 3.24 µM.

What about the CC50 (HT-29; [6]) of the same compound?
The CC50 was greater than 50.1 µM.

What about the TGI (HT-29; read-out: pTGI) of the same compound?
Its TGI is greater than 50.1 µM.

And the GI50 (SNB-75)?
The GI50 was 3.09 µM.

What about the CC50 (SNB-75; [6]) of the same compound?
The CC50 was 30.9 µM.

And the TGI (SNB-75; read-out: pTGI (converted))?
Its TGI is 11.5 µM.

What about the GI50 (LOX IMVI) of the same compound?
The GI50 was 3.55 µM.

And the CC50 (LOX IMVI; [6])?
Its CC50 is greater than 50.1 µM.

And the TGI (LOX IMVI; read-out: pTGI (converted))?
The TGI was 18.2 µM.

What about the GI50 (ACHN) of the same compound?
Its GI50 is 1.91 µM.

What about the CC50 (ACHN; [6]) of the same compound?
The CC50 was greater than 50.1 µM.

And the TGI (ACHN; read-out: pTGI)?
The TGI was greater than 50.1 µM.

What about the GI50 (T47D [2]) of the same compound?
Its GI50 is 3.72 µM.

And the CC50 (T47D [2]; [6])?
The CC50 was greater than 50.1 µM.

And the TGI (T47D [2]; read-out: pTGI)?
Its TGI is greater than 50.1 µM.

And the GI50 (MDA-MB-468)?
The GI50 was 1.35 µM.

And the CC50 (MDA-MB-468; [6])?
Its CC50 is 30.2 µM.

What about the TGI (MDA-MB-468; read-out: pTGI (converted)) of the same compound?
The TGI was 3.98 µM.

What about the Activity [3] of the same compound?
The Activity was 80%.

What about the zone of inhibition at 500 µg/mL (Escherichia coli) of the same compound?
The zone of inhibition at 500 µg/mL was 0 mm.

And the zone of inhibition at 100 µg/mL (Aspergillus niger)?
The zone of inhibition at 100 µg/mL was 0 mm.

And the growth at 10 µM (CAKI-1)?
The growth at 10 µM was 36.1%.

What about the growth at 10 µM (K562) of the same compound?
Its growth at 10 µM is 39.2%.

What about the growth at 10 µM (M14) of the same compound?
Its growth at 10 µM is 44.2%.

And the growth at 10 µM (RPMI-8226)?
Its growth at 10 µM is 47.4%.

And the growth at 10 µM (HCT-116)?
Its growth at 10 µM is 64.3%.

What about the growth at 10 µM (OVCAR-3) of the same compound?
The growth at 10 µM was -69.7%.

And the growth at 10 µM (MCF7)?
Its growth at 10 µM is 48.2%.

And the growth at 10 µM (BT-549)?
The growth at 10 µM was 90.9%.

And the growth at 10 µM (T47D [4])?
The growth at 10 µM was -11.3%.

And the growth at 10 µM (NCI-H460)?
The growth at 10 µM was 56%.

And the growth at 10 µM (COLO 205)?
The growth at 10 µM was 28.6%.

What about the growth at 10 µM (SW-620) of the same compound?
Its growth at 10 µM is 45.9%.

And the growth at 10 µM (SK-MEL-28)?
Its growth at 10 µM is 68.7%.

And the growth at 10 µM (OVCAR-8)?
The growth at 10 µM was 53.1%.

And the Activity [5]?
The Activity was 85.3%.
